Source: PubChem (several laboratories)
KCNQ1 pot – potentiates or activates the human KCNQ1 potassium channel; P51787; AID 2648; actives 0.35% (n = 310,000); CHO-K1 KCNQ1, thallium flux FluxOR fluorescence; active compounds read high; B-score at 10 µM;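 active = fluorescence ratio B-score, a plate-corrected score, at least three library SD, with initial intensity B-score within 5 SD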
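Schedule – 37 °C overnight plating, 90-min dark dye load, 20-min compound pretreatment · System – stable KCNQ1 CHO-K1 line · Probe or stimulus – thallium- and potassium-containing depolarizing buffer · Measured by – kinetic FluxOR fluorescence, 10 s baseline plus 110 s post-stimulus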
hERG protect – hERG (human) protection from proarrhythmic block; actives 0.51% (n = 310,000); CHO-hERG, FluxOR thallium flux, dofetilide IC70 present; activation (rescue from dofetilide block), less the hit threshold, % at 10 µM; AID 1511;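 active = activation above the mean of controls blocked by dofetilide plus 5 SD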;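 also: thallium influx through hERG after potassium depolarization seen as dye fluorescence rise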
KCNK9 block – human KCNK9 channel inhibition | Q9NPC2 | HEK293 KCNK9, FluxOR thallium flux fluorescence; active compounds read low | B-score at 10 µM | actives 1.2% (n = 310,000) | AID 488922;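 active = ratio B-score over 3 SD below the library mean, with starting fluorescence within 5 SD of its mean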;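 also: negative B-score means less thallium flux so channel inhibition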
Target sequence (Q9NPC2 whole entry, looked up): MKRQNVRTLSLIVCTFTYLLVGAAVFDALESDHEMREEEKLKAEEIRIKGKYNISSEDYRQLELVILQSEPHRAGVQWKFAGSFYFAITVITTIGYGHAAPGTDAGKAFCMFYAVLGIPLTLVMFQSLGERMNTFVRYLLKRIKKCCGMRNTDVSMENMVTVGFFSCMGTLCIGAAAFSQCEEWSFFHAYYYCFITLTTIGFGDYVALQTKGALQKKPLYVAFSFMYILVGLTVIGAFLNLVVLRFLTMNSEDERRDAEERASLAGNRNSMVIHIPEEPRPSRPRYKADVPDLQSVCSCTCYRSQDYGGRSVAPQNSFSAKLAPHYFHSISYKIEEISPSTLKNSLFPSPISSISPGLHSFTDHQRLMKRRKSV
KCNK3 block – human KCNK3 channel inhibition, primary screen | O14649 | CHO-KCNK3 thallium flux, FluxOR fluorescence; active compounds read low | B-score at 10 µM | actives 0.84% (n = 340,000) | AID 602410;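 active = B-score under library mean minus 4 SD, starting fluorescence ratio at most library mean plus 5 SD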;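 also: more negative B-score means stronger inhibition of thallium flux through KCNK3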
KCNQ1 block – human KCNQ1 channel inhibition | P51787 | CHO-K1 KCNQ1, FluxOR thallium flux fluorescence; active compounds read high | B-score at 10 µM | actives 1.3% (n = 310,000) | AID 2642;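 active = compounds whose thallium flux B-score, printed positive for inhibition, exceeds three library SD while starting fluorescence stays within three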;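 also: channel opened by potassium depolarization with thallium stimulus after 20 min compound exposure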
PHOSPHO1 block – inhibitors of human PHOSPHO1 phosphatase; Q8TCT1; recombinant PHOSPHO1, absorbance phosphatase assay; inhibition, % at 13.3 µM; actives 1.1% (n = 290,000); AID 1565; in the data active = inhibition above about 60%
An asterisk follows results filed as active; i = inactive; . = no result given. An excerpt weighted towards active compounds, which were near 4% of everything screened.

SMILES | KCNQ1 pot | hERG protect | KCNK9 block | KCNK3 block | KCNQ1 block | PHOSPHO1 block
O=C(COC(=O)c1cccc2ccccc12)Nc1cccnc1Cl | i | -4 | i | i | i | -9
COc1ccc(-c2nc(C(=O)NCC3CCCO3)cc3c2[nH]c2ccccc23)cc1 (stereo unspecified) | i | -9 | i | i | i | 8
Cc1ccc(-n2cc(C(=O)c3cc(Cl)ccc3O)cc(C#N)c2=O)cc1 | i | -8 | i | i | i | -6
CCn1c(=O)c(C(C)=O)nc2ccccc21 | i | -5 | i | i | i | 11
O=C(COC(=O)c1ccncc1)Nc1cccc2ccccc12 | . | . | . | -8.8* | . | .
Clc1ccc(Sc2oc(/C=N/n3cnnc3)cc2Br)cc1 | i | -9 | i | i | i | 84*
S=C(Nc1ccccc1)Nc1ccc(Br)cc1 | i | -11 | i | i | 6* | 28
CN(c1ccccc1C(=O)Nc1cccnc1)S(C)(=O)=O | i | -8 | i | i | i | -13
Cc1ccc(S(=O)(=O)N2Cc3ccccc3CC2C(=O)Nn2cnnc2)cc1 (stereo unspecified) | i | -10 | i | i | i | -15
CCN(CC)CC(=O)Nc1sc(C)c(C)c1C(=O)c1ccc(C)cc1 | i | -18 | i | i | 6* | 24
O=C(COC(=O)c1ccc(F)c(S(=O)(=O)N2CCOCC2)c1)NCCc1ccc(F)cc1 | . | . | . | i | . | .
CCOc1ccccc1CNS(=O)(=O)c1cnc[nH]1 | i | -8 | i | i | i | 18
Cc1ccc(-c2nc(NC(=O)CSc3cc(C)c4ccccc4n3)ns2)cc1 | i | -6 | i | i | i | 60*
COc1ccc(CN(C)S(=O)(=O)c2nnc(NC(=O)c3ccccc3)s2)cc1OC | i | -6 | i | i | i | 32
COc1ccccc1-n1nnnc1SCC(=O)NCC1(N2CCCCC2)CCCCC1 | . | . | . | i | . | .
NCc1oc(-c2ccccc2)cc1C(=O)O | i | -3 | i | i | i | 3
COc1c(Cl)cc(Cl)cc1C(=O)Nc1ccc(C(=O)O)cc1 | i | -4 | i | i | i | -3
O=C(CSc1cccc(C(F)(F)F)c1)NC(=O)c1ccccc1 | i | -9 | i | i | i | -4
CCOC(=O)c1c(-c2cccc(C)c2)csc1NC(=O)C1CC=CCC1C(=O)O (stereo unspecified) | i | -11 | i | i | i | -12
CC1=NNC(=O)C1CC(=O)N/N=C/C=C/c1ccccc1 (stereo unspecified) | i | 21* | i | i | i | -10
CCC(C)C(NC(=O)c1ccccc1NC(=O)c1ccc(OC)cc1)C(=O)NCc1ccco1 (stereo unspecified) | i | -13 | i | i | 7* | -56
CCOC(=O)c1cnn(-c2nc3c(C)cccc3s2)c1C(F)(F)F | i | -10 | -7.9* | i | i | 3
O=C(NCC1CCCO1)c1ccccc1-c1nc(-c2ccc(Cl)cc2)no1 (stereo unspecified) | i | -15 | i | i | 6* | 4
CC(c1cccs1)N(Cc1ccco1)C(=S)Nc1ccc(F)c(Cl)c1 (stereo unspecified) | i | -15 | i | i | 10* | 4
CCn1c(=O)c([N+](=O)[O-])c(NCCN(C)C)c2ccccc21 | i | -10 | i | i | i | 9
SMILES | KCNQ1 pot | hERG protect | KCNK9 block | KCNK3 block | KCNQ1 block | PHOSPHO1 block
N#CC1(Cc2ccccc2Cl)c2ccccc2C=CN1C(=O)c1ccccc1 (stereo unspecified) | i | -12 | i | i | 8* | 4
Cc1ccc2nc(-c3ccccc3)cc(C(=O)N3CCc4ccccc4C3)c2c1 | i | -7 | i | i | 7* | -2
O=C(Nc1cccc(S(=O)(=O)NC2=NCCC2)c1)C1CC(=O)N(c2ccc3c(c2)OCCO3)C1 (stereo unspecified) | i | -13 | i | i | i | 32
Cc1ccc(NC(=S)N/N=C/c2c(C)[nH]c3ccccc23)cc1 | i | -9 | i | i | 6* | 34
Fc1cccc(/C=N/Nc2ccc3ccccc3n2)c1 | 58* | 10* | i | i | i | 48
CC(C)(C)c1cc(C(=O)NNc2ccc(OC(F)(F)F)cc2)n(Cc2ccccc2)n1 | i | -6 | -8* | i | i | 33
CCCCn1c(=N)n(CC(O)COc2cccc(C)c2)c2ccccc21 (stereo unspecified) | i | -24 | i | i | 7* | -2
C=C(C)COc1ccc2c(C)c(CCC(=O)NC3CC3)c(=O)oc2c1 | i | -6 | i | i | i | 18
CC1=C(SCc2ccccc2)C(=O)c2ccccc2C1=O | . | . | . | i | . | .
COc1cc(C(=O)NC(=S)N(C)Cc2ccccc2)cc(OC)c1OC | i | -6 | i | i | i | -94
COc1ccc(-c2noc(CSc3nc(-c4ccccc4)cc(=O)[nH]3)n2)cc1 | i | -3 | i | i | i | 102*
Cc1ccc(C(=O)NCC(=O)NCC(=O)OCc2ccc(Oc3ccc([N+](=O)[O-])cc3)cc2)cc1 | i | -8 | i | i | i | .
CCC(C)C(=O)Nc1nc(C)c(-c2csc(Nc3cc(Cl)ccc3OC)n2)s1 (stereo unspecified) | i | -12 | i | i | i | 91*
CCC(C)c1ccccc1NC(=S)NC(=O)c1ccco1 (stereo unspecified) | 29* | 32* | i | i | i | 18
C=CCN(CC=C)C(=S)NC(=O)c1ccc(C)c(Br)c1 | 56* | 87* | i | i | i | 7
CC(C)CCNC(=O)c1ccc(OC2CCN(S(=O)(=O)N(C)C)CC2)cc1 | i | -13 | i | i | i | 22
Cc1ccccc1-c1nc2ccc(Cl)cc2c(=O)n1O | i | -1 | i | i | i | 23
CCOC(=O)c1c(CSc2ccccc2)n(C)c2cc(Br)c(OC)c(O)c12 | i | 0 | i | i | 6* | .
Cc1ccc(-c2ccc(/C=C(\C#N)C(N)=S)n2C)cc1 | i | -14 | i | i | 6* | 12
CCOC(=O)c1c(NC(=S)Nc2ccccc2)sc2c1CCN(CCc1ccccc1)C2 | . | . | . | . | . | 30
CCOc1ccccc1NC(=O)c1cccc(NC(=O)C(C)C)c1 | i | -17 | i | i | i | 61*
